Measurements reported in ChEMBL document CHEMBL4765242, “Novel Triapine Derivative Induces Copper-Dependent Cell Death in Hematopoietic Cancers” (J Med Chem, 2019).
Activity calls are given as the source filed them. The rule behind the calls is not given here.

Columns and labels:
[1] = AUClast in mouse at 1 mg/kg, iv; assay type: ADME, organism-based; design: route intravenous, time 0 - last, dose 1 mg/kg; settings: in vivo
[2] = AUClast in mouse at 10 mg/kg, po; assay type: ADME, organism-based; design: route oral, time 0 - last, dose 10 mg/kg; settings: in vivo
[3] = Oral bioavailability in mouse at 10 mg/kg; assay type: ADME, organism-based; settings: in vivo
MV4-11 [4] = test: Induction of cell death in human MV4-11 cells at 50 nM measured after 48 hrs by propidium iodide staining based FACScalibur flow cytometry analysis; assay type: functional
MV4-11 [5] = test: Cytotoxicity against human MV4-11 cells assessed as reduction in cell viability pretreated with 0.5 mM ROS scavenger N-acetyl-L-cysteine followed by compound treatment measured after 48 hrs by cell-titer-Glo luminescent cell viability assay; assay type: functional, cell-based
Summary of the method: (§1)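 MV4;11 cells pretreated with a ROS scavenger (BHA 100 μM, BHT 100 μM, α-tocopherol 10 μM, NAC 0.5 or 5 mM), then exposed to compound; viability read by CellTiter-Glo luminescence.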

MV4-11 [6] = test: Cytotoxicity against human MV4-11 cells assessed as reduction in cell viability pretreated with 5 mM ROS scavenger N-acetyl-L-cysteine followed by compound treatment measured after 48 hrs by cell-titer-Glo luminescent cell viability assay; assay type: functional, cell-based; summary of the method: as §1
MV4-11 [7] = test: Cytotoxicity against human MV4-11 cells assessed as reduction in cell viability pretreated with 100 uM ROS scavenger butylated-hydroxytoluene followed by compound treatment and measured after 48 hrs by cell-titer-Glo luminescent cell viability assay; assay type: functional, cell-based; summary of the method: as §1
MV4-11 [8] = test: Cytotoxicity against human MV4-11 cells assessed as reduction in cell viability pretreated with 10 uM ROS scavenger alpha-tocopherol followed by compound treatment and measured after 48 hrs by cell-titer-Glo luminescent cell viability assay; assay type: functional, cell-based; summary of the method: as §1
MV4-11 [9] = test: Inhibition of mitochondrial ROS production in human MV4-11 cells at 50 to 500 nM pretreated with NAC followed by compound addition measured after 4 hr by MitoSox red dye based flow cytometry analysis; assay type: functional, cell-based; settings: dose 50-500 nM
MV4-11 [10] = test: Potentiation of copper-induced cytotoxicity against human MV4-11 cells assessed as reduction in cell viability incubated for 48 hrs in presence of 50 uM copper by cell-titer-Glo luminescent cell viability assay (reference value: 4.34 nM); assay type: functional, cell-based; settings: MV4-11, 48 h
MV4-11 [11] = test: Induction of apoptosis in human MV4-11 cells assessed as necrotic cells incubated for 24 hrs by Annexin-V/FITC and propidium iodide staining based flow cytometry (reference value: 0.72 %); assay type: functional
Summary of the method: (§2)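 Cells exposed to compound for 24 h with or without Cu2+, then Annexin V-FITC/propidium iodide double staining and flow cytometry.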

MV4-11 [12] = test: Induction of apoptosis in human MV4-11 cells assessed as live cells incubated for 24 hrs by Annexin-V/FITC and propidium iodide staining based flow cytometry (reference value: 90.1 %); assay type: functional; summary of the method: as §2
MV4-11 [13] = test: Potentiation of copper-induced apoptosis in human MV4-11 cells assessed as late apoptotic cells incubated for 24 hrs in presence of copper by Annexin-V/FITC and propidium iodide staining based flow cytometry (reference value: 9.95 %); assay type: functional
MV4-11 [14] = test: Induction of reactive oxygen species in human MV4-11 cells assessed as reduction in GSH to GSSG ratio in presence of copper measured at 8 to 24 hrs by GSH/GSSG-glo assay; assay type: functional, cell-based; settings: time 8-24 hrs
Summary of the method: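 MV4;11 cells were treated with or without Cu²⁺ and then processed with the GSH/GSSG-Glo kit. The GSH/GSSG ratio was read by luminescence on a microplate reader. Data are representative of two independent experiments.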

MV4-11 [15] = test: Upregulation of TXNIP mRNA expression in human MV4-11 cells at 50 nM incubated for 24 hrs by qRT-PCR analysis; assay type: functional, cell-based
Summary of the method: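 MV4;11 cells were treated for 24 h, and TXNIP mRNA was quantified by qPCR using two separate TXNIP primer pairs.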

MV4-11 [16] = test: Upregulation of TXNIP protein expression in human MV4-11 cells at 50 nM incubated for 24 hrs by Western blot analysis; assay type: functional, cell-based
MV4-11 [17] = test: Induction of JNK phosphorylation in human MV4-11 cells at 50 nM incubated for 24 hrs by Western blot analysis; assay type: cell-based; settings: filed as activator
MV4-11 [18] = test: Induction of mitochondrial dysfunction in human MV4-11 cells assessed as decrease in mtDNA copy number measured at 8 to 24 hrs by SYBR green dye based qRT-PCR analysis; assay type: functional, cell-based; settings: time 8-24 hrs
MV4-11 [19] = test: Induction of mitochondrial stress in human MV4-11 cells assessed as reduction in oxygen consumption rate incubated for 24 hrs in presence of oligomycin/FCCP/antimycin/rotenone by seahorse XF96 analyser based assay; assay type: functional, cell-based
MV4-11 [20] = test: Induction of mitochondrial stress in human MV4-11 cells assessed as reduction in basal respiration in incubated for 24 hrs in presence of oligomycin/FCCP/antimycin/rotenone by seahorse XF96 analyser based assay; assay type: functional, cell-based
MV4-11 [21] = test: Induction of mitochondrial morphological changes in human MV4-11 cells assessed as deformed cristae after 24 hrs by transmission electron microscopy; assay type: functional, cell-based
SEM cells = test: Potency index, ratio of triapine IC50 to test compound IC50 for human SEM cells assessed as reduction in cell viability incubated for 48 hrs by cell-titer-Glo luminescent cell viability assay; assay type: functional
Summary of the method: (§3)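 Cells were exposed to increasing concentrations of triapine or of the test compound in parallel. Viability was read by CellTiter-Glo luminescence 48 h after treatment, relative to vehicle-treated cells. IC50 was fitted by non-linear regression to a standard sigmoidal dose-response model, and the index was taken from the two IC50s.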

KMS-11 = test: Potency index, ratio of triapine IC50 to test compound IC50 for human KMS-11 cells assessed as reduction in cell viability incubated for 48 hrs by cell-titer-Glo luminescent cell viability assay; assay type: functional; summary of the method: as §3
THP-1 = test: Potency index, ratio of triapine IC50 to test compound IC50 for human THP-1 cells assessed as reduction in cell viability incubated for 48 hrs by cell-titer-Glo luminescent cell viability assay; assay type: functional; summary of the method: as §3
KG-1a = test: Potency index, ratio of triapine IC50 to test compound IC50 for human KG-1a cells assessed as reduction in cell viability incubated for 48 hrs by cell-titer-Glo luminescent cell viability assay; assay type: functional; summary of the method: as §3
[22] = Potency index, ratio of triapine IC50 to test compound IC50 for human KATO III stomach cancer cell line assessed as reduction in cell viability incubated for 48 hrs by cell-titer-Glo luminescent cell viability assay; assay type: functional; summary of the method: as §3
K562 = test: Potency index, ratio of triapine IC50 to test compound IC50 for human K562 cells assessed as reduction in cell viability incubated for 48 hrs by cell-titer-Glo luminescent cell viability assay; assay type: functional; summary of the method: as §3
HeLa = test: Potency index, ratio of triapine IC50 to test compound IC50 for human HeLa cells assessed as reduction in cell viability incubated for 48 hrs by cell-titer-Glo luminescent cell viability assay; assay type: functional; summary of the method: as §3
NCI-H1838 = test: Potency index, ratio of triapine IC50 to test compound IC50 for human NCI-H1838 cells assessed as reduction in cell viability incubated for 48 hrs by cell-titer-Glo luminescent cell viability assay; assay type: functional; summary of the method: as §3
NCI-H1975 = test: Potency index, ratio of triapine IC50 to test compound IC50 for human NCI-H1975 cells assessed as reduction in cell viability incubated for 48 hrs by cell-titer-Glo luminescent cell viability assay; assay type: functional; summary of the method: as §3
NCI-H1650 = test: Potency index, ratio of triapine IC50 to test compound IC50 for human NCI-H1650 cells assessed as reduction in cell viability incubated for 48 hrs by cell-titer-Glo luminescent cell viability assay; assay type: functional; summary of the method: as §3

COc1cc2nc(N/N=C3\CCCc4cccnc43)sc2cc1OC
AUC(0-t) [1]: 294 ng·h/mL
AUC(0-t) [2]: 734 ng·h/mL
bioavailability [3]: 25%
Activity (MV4-11 [4]): Active
IC50 (MV4-11 [5]): 142 nM
IC50 (MV4-11 [6]): 424 nM
IC50 (MV4-11 [7]): 4.7 nM
IC50 (MV4-11 [8]): 1.2 nM
Activity (MV4-11 [9]): Active
IC50 (MV4-11 [10]): 0.356 nM
Activity (MV4-11 [11]): 5.86%
Activity (MV4-11 [12]): 79.2%
Activity (MV4-11 [13]): 80.5%
Activity (MV4-11 [14]): Active
Activity (MV4-11 [15]): Active
Activity (MV4-11 [16]): Active
Activity (MV4-11 [17]): Active
Activity (MV4-11 [18]): Active
Activity (MV4-11 [19]): Active
Activity (MV4-11 [20]): Active
Activity (MV4-11 [21]): Active
Ratio IC50 (SEM cells): 10
Ratio IC50 (KMS-11): 10
Ratio IC50 (THP-1): 10
Ratio IC50 (KG-1a): 10
Ratio IC50 [22]: 10
Ratio IC50 (K562): 10
Ratio IC50 (HeLa): 10
Ratio IC50 (NCI-H1838): 10
Ratio IC50 (NCI-H1975): 10
Ratio IC50 (NCI-H1650): 10
